# High-throughput results as filed in PubChem BioAssay.
# Sampled rows, rich in hits. Any-hit rate of the full collection: about 0.99%.
# ABCG2 inh: ABCG2 efflux pump inhibitors, primary screen, multiplex with ABCB1, IgMXP3 cells, flow cytometry | Broad substrate specificity ATP-binding cassette transporter ABCG2 (Homo sapiens), Q9UNQ0 | JC-1 efflux | inhibition, % at 6.6 µM | actives 0.1% (n = 190,000);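 active = inhibition above 80%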;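 also: 0% = DMSO and 100% = nicardipine control wells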
#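 Test system: IgMXP3 cells (ABCG2) mixed with DDAO far-red-labelled CCRF-Adr cells (ABCB1). Reagent: JC-1 transporter substrate. Compound dosing: single test compound dose, 6.6 µM final. Times: 10 min compound exposure, 25 °C. Detection: flow cytometry of retained JC-1 fluorescence. Read-out basis: efflux inhibition in percent versus controls. Controls: nicardipine and DMSO wells.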
# ABCB1 inh: ABCB1 efflux pump inhibitors, primary screen, cell-based, multiplex, flow cytometry, ABCG2 counter-screen. ATP-dependent translocase ABCB1 (Homo sapiens), P08183. CCRF-Adr cells, JC-1 efflux. inhibition, % at 6.6 µM. actives 0.067% (n = 190,000). AID 1326, 2008; in the data active = inhibition above about 40%;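 also: 0% = vehicle and 100% = reference inhibitor; higher value means more JC-1 retained so stronger ABCB1 efflux block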
# GRK2 inh: compounds blocking aptamer binding on GRK2 – biochemical, human GRK2, bead flow cytometry, HTS, primary screen | FAM-aptamer displacement from GRK2 | inhibition of aptamer binding, % at 10 µM | actives 0.59% (n = 330,000);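 active = inhibition of aptamer binding above 40%, roughly 3 SD of noise, on plates passing a quality check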;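 also: median bead fluorescence of bound FAM aptamer so fluorescent compounds give negative values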
# DDE Tn6 FP inh: inhibitors of Tn6 peptide binding to fibrin DD(E), primary screen, biochemical, fluorescence polarization, human fibrin, Tn6 probe | Fibrinogen beta chain (Homo sapiens), P02675 | inhibition, % at 8.3 µM | Fibrin DD(E) TRITC-Tn6 fluorescence polarization displacement | AID 720509, 2013 | actives 0.21% (n = 370,000);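 active = inhibition above a per-campaign cutoff: mean of compounds within control limits plus 3 SD, cut at about 15% in these data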;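 also: 0% = median of all compound wells on the plate and 100% = blocking peptide control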
# Insulin prom up: insulin promoter activators in MIN6 cells, imaging, high-content screening, mouse beta cells | z-score at 5 µM | MIN6 insulin promoter-GFP reporter; stronger effect = higher value | AID 1625, 2009 | actives 0.3% (n = 190,000);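 active = z-score above 3 at 5 µM with at least 500 cells counted in the well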
# Tn7 DDE FP: inhibitors of Tn7 peptide binding to fibrin DD(E), primary screen, biochemical, fluorescence polarization, human fibrin, Tn7 probe; inhibition, % at 8.3 µM; Fibrinogen beta chain (Homo sapiens), P02675; AID 720508, 2013; actives 0.13% (n = 370,000); FP displacement of FITC-Tn7 peptide from fibrin DD(E); 0% = median of compound wells per plate;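 active = inhibition above the mean of compounds falling within the control limits plus 3 SD of them, cut at about 14% in these data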;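 also: 0% = plate median of compound wells and 100% = 10 µM Aha-Tn7 peptide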
#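 Assay system: human fibrin DD(E) protein / Input: 2 µM fibrin DD(E) / Benchmarks: high control of 10 µM Aha-Tn7 peptide / Measured by: fluorescence polarization of the labelled Tn7 tracer / Medium: Tris buffer with calcium and detergent, pH 7.8 / Timing: 10 min compound pre-incubation, 3 h probe incubation at room temperature / Repeats: one replicate per compound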
# GRK2 CP1: GRK2 aptamer-displacing inhibitors, retest, confirmation, biochemical, cherry pick 1, bead flow cytometry; aptamer displacement, % at 10 µM; actives 4% (n = 2,000); bead-bound GRK2, FAM-aptamer displacement; shares compounds with GRK2 inh; AID 504451, 2011;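 active = aptamer displacement above 40%, near three times the noise of non-fluorescent compounds, on plates passing quality checks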;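 also: negative values mostly reflect intrinsic compound fluorescence rather than true enhancement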
# FAM quench CP1: counter-screen for GRK2 aptamer inhibitors: fluorescent aptamer quenchers | Carboxyfluorescein RNA aptamer on beads, flow cytometry quenching; stronger effect = lower value | shares compounds with GRK2 inh | 2,000 tested, under 10 active | fluorescence response (% of DMSO), % at 10 µM;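 active = compounds that quench the bead-bound fluorescent RNA probe, cutting fluorescence to under half of the solvent control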;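 also: counterscreen run without GRK2 so only probe quenching by compound is measured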
# The depositor's hits bear a star; / = no result shown.
SMILES,ABCG2 inh,ABCB1 inh,GRK2 inh,DDE Tn6 FP inh,Insulin prom up,Tn7 DDE FP,GRK2 CP1,FAM quench CP1
CCOC(=O)Cn1cc(Cl)c(=O)c(Cl)c1,/,/,85*,2,-0.17,-7,-3,102
CCOc1cc(N2CCOCC2)c(OCC)cc1NC(=O)c1cccc(S(=O)(=O)N2CC(C)OC(C)C2)c1 (centres undefined),/,/,/,-4,/,-13,/,/
CCn1c(CSc2nnc(-c3ccc4c(c3)OCO4)o2)nc2cc(S(=O)(=O)N(C)C)ccc21,1,1,43*,-3,-2.1,0,-2,105
CC(=O)n1c(=O)c2ccccc2c(=O)n1-c1ccccc1,/,/,23,-1,/,5,-29,213
Cc1ccc(OCC(C)CN2CCC(C(O)(c3ccccc3)c3ccccc3)CC2)cc1 (centres undefined),/,/,/,0,/,-4,/,/
CCOC(=O)C1=C(C)Nc2nc(SCc3cccnc3)nn2C1c1ccc(OC)cc1 (centres undefined),2,3,55*,-4,-0.09,-2,2,100
CCC(NC(=O)c1ccc2c(ccn2Cc2cccc(-c3ccc(C(=O)O)cc3)c2)c1)c1ccccc1 (centres undefined),/,/,/,-5,/,-8,/,/
Nc1nnc(CCCCCCCCCCc2nnc(N)s2)s1,1,0,0,0,-1.2,-6,/,/
CC(=O)N1CCc2cc(S(=O)(=O)NCCC(=O)N(C)Cc3ccccc3F)ccc21,/,/,/,-8,/,-5,/,/
COc1ccc(NC(=O)CSc2nc3ccccc3c3nc4ccccc4n23)cc1,2,1,0,2,/,-8,-3,105
N#C/C(=C\c1ccc(O)c(O)c1)C(=O)c1ccc(O)c(O)c1,/,/,54*,8,/,-6,2,102
CC(=O)c1cc(-c2ccccc2S(=O)(=O)NC(C)(C)C)c(=O)n2c1CCC2,/,/,/,-7,/,0,/,/
CC(C)=CCC/C(C)=C/CN1CC(=O)N2[C@H](C[C@@]3(n4ccc5ccccc54)c4ccccc4N(S(=O)(=O)c4ccccc4)[C@@H]23)C1=O,/,/,/,-4,/,-11,/,/
CCOc1cc(N2CCOCC2)c(OCC)cc1NC(=O)c1cc(S(=O)(=O)N2CCOCC2)ccc1F,/,/,5,1,/,4,-2,96
Cc1ccc(/C=c2/sc3nnc(-c4ccccc4Cl)n3c2=O)o1,58,2,1,2,0.31,-2,/,/
O=C(O)C1Nc2c(C(=O)N3CCOCC3)cccc2C2C=CCC12 (centres undefined),-6,0,38,/,0.6,/,/,/
COC(=O)[C@]12C[C@H](CC(=O)N3CCN(C(=O)c4ccco4)CC3)C(=O)N(Cc3ccccc3)C1=C[C@H](COCc1ccccc1)O[C@@H]2C,/,/,/,-4,/,1,/,/
Cc1cccc(Oc2cc([N+](=O)[O-])cc3c2C(=O)Nc2ccccc2O3)c1,21,9,2,5,2.3,-11,/,/
COc1ccc2nc(NC(=O)C3CCCN(S(=O)(=O)c4cccc5nonc45)C3)sc2c1 (centres undefined),4,1,87*,0,-0.97,-2,0,102
Oc1ccc(/C=C/c2ccc3cccc(O)c3n2)cc1Br,/,/,47*,5,/,-5,-1,96
C=CCN1[C@@H](C)COc2cccc(N3CCCC3)c2S1(=O)=O,/,/,/,-9,/,-2,/,/
O=C(O)CCNc1cc(N2CCN(C(=O)c3ccco3)CC2)c2noc3c2c1C(=O)c1ccccc1-3,/,/,83*,46*,/,-4,-1,94
